Measurements gathered from unrelated publications.
Lines come from different studies, so protocols differ.
Medium: PAMPA

C=C(CC(=O)OC)C(=O)OCOC(=O)C(C)(C)C — Papp (10 µM; 4 h; pH 7.4): > 10 ×10⁻⁶ cm/s
CCCCC(CC)COC(=O)c1ccc(O)cc1 (stereo not shown) — Papp (5 µM; pH 7.4): 1.49 ×10⁻⁶ cm/s
Cc1[nH]c(C)c(S(=O)(=O)Nc2ccc(C(F)(F)F)c(Cl)c2)c1C(=O)N1CCC(F)(F)C1 — Papp: 7.3 ×10⁻⁶ cm/s
Cc1c(S(=O)(=O)N2CCC(C)CC2)cc(C(=O)NCc2cccnc2N2CCCC2)n1C — Papp: 32.8 ×10⁻⁶ cm/s
Cc1[nH]c(C)c(S(=O)(=O)Nc2ccc(C(F)(F)F)c(Cl)c2)c1C(=O)N(C)C — Papp: 11 ×10⁻⁶ cm/s
C=C(CC(=O)OCOC(=O)C(C)(C)C)C(=O)O — Papp (10 µM; 4 h; pH 7.4): < 1 ×10⁻⁶ cm/s
Cc1c(S(=O)(=O)N2CCc3[nH]ncc3C2)cc(C(=O)NCc2cccnc2N2CCCC2)n1C — Papp: 14.4 ×10⁻⁶ cm/s
CC(C)(C)OC(=O)c1ccc(O)cc1 — Papp (5 µM; pH 7.4): 4.04 ×10⁻⁶ cm/s
C=C(CC(=O)OC)C(=O)OCOC(=O)OC(C)C — Papp (10 µM; 4 h; pH 7.4): > 10 ×10⁻⁶ cm/s
CCCCCCCOC(=O)c1ccc(O)cc1 — Papp (5 µM; pH 7.4): 1.9 ×10⁻⁶ cm/s
Cc1c(S(=O)(=O)N2CCc3n[nH]cc3C2)cc(C(=O)NCc2c(F)ccc3cnn(C)c23)n1C — Papp: 11 ×10⁻⁶ cm/s
CCCOC(=O)c1ccc(O)cc1 — Papp (5 µM; pH 7.4): 7.04 ×10⁻⁶ cm/s
C=C(CC(=O)OCc1oc(=O)oc1C)C(=O)OCc1oc(=O)oc1C — Papp (10 µM; 4 h): ~15 ×10⁻⁶ cm/s
CCOC(=O)c1ccc(O)cc1 — Papp (5 µM; pH 7.4): 4.72 ×10⁻⁶ cm/s
Cc1c(S(=O)(=O)N2CCn3nccc3C2)cc(C(=O)NCc2c(F)ccc3cnn(C)c23)n1C — Papp: 25 ×10⁻⁶ cm/s
C=C(CC(=O)OC)C(=O)OCc1oc(=O)oc1C — Papp (10 µM; 4 h): ~15 ×10⁻⁶ cm/s
